Data published in PMC5034689 (Molecular Metabolism, 2016).

Experiments:
MIN6 cells = settings: cited from earlier work
71 unrelated kinases = settings: cited from earlier work
Recombinant human IP6K1 [1] = target: T1, Recombinant human IP6K1 (Homo sapiens, UniProt Q92551); test: IP6K1 activity assay in vitro, SDS-PAGE assay; type: biochemical; settings: TNP 1 μM
Summary of the method: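 Recombinant human IP6K1 (100 ng, purified from E. coli) was incubated in 20 mM Tris pH 7.4 with 5 mM MgCl2, 5 nmol IP6, 1 mM ATP and 1 mM DTT. DMSO or 1 μM test compound was added. IP6 conversion to 5-IP7 was resolved and read by SDS-PAGE.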

DIO mice [2] = test: Short-term TNP treatment of DIO mice; type: in vivo, C57BL6 mice; settings: 20 mg/kg BW daily
Summary of the method: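 Mice fed HFD for 8 weeks received daily 20 mg/kg test compound with continued HFD (vehicle n = 6, treated n = 8). Food intake was measured after 7 days. GTT (glucose 2 g/kg i.p.) and ITT (insulin 0.75 U/kg i.p.) were done on days 12 and 17 after a 5 h fast. Tissues were taken on day 18. Akt S473 was immunoblotted from RIPA lysates, with densitometry n = 3.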

CYP1A2 = target: T2, CYP1A2 (Homo sapiens, UniProt P05177); test: CYP450 inhibition in human hepatic microsomes, CYP1A2; type: in vitro ADME; settings: liver microsomes
T2 sequence (P05177 1-516): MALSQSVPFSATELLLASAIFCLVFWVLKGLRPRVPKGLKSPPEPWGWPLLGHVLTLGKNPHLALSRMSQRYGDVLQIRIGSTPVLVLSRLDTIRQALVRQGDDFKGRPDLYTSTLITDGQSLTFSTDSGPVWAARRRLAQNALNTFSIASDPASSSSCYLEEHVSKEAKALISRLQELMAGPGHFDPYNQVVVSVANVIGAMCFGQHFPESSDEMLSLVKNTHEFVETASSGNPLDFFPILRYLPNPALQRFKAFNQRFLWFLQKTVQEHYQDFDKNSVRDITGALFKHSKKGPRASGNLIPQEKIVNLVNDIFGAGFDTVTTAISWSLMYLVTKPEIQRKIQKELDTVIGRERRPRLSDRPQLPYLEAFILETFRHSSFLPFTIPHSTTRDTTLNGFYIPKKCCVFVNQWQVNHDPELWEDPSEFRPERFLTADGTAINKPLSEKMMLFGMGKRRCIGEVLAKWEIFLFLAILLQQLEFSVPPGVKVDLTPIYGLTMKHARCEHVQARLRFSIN

Recombinant human IP6K1 [3] = target: T1, Recombinant human IP6K1; test: IP6K1 activity assay in vitro, radiochemical assay; type: biochemical; settings: TNP 1 μM
Summary of the method: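 Recombinant human IP6K1 (100 ng) was incubated 1 h in 20 mM Tris pH 7.4 with 5 mM MgCl2, 2 nmol IP6, [3H]IP6 (130 nCi), 1 mM ATP and 1 mM DTT, plus DMSO or 1 μM test compound. 5-IP7 was resolved by HPLC, with activity expressed relative to DMSO (100%). Run in triplicate.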

[4] = Plasma protein binding, equilibrium dialysis, summary over species; type: in vitro ADME; settings: human, mouse, rat
Summary of the method: (§1)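 Binding was measured by rapid equilibrium dialysis in triplicate, starting at 1 μM drug in the plasma chamber against PBS. Plates were shaken 6 h at 37 °C. Samples were matrix-matched to 1:1 plasma:PBS and quantified by LC-MS/MS. Fraction bound = ([plasma] − [PBS])/[plasma].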

PP-IP5K = settings: cited from earlier work
[5] = Hepatic microsomal stability, human; type: in vitro ADME; settings: liver microsomes, pH 7.4
Summary of the method: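 Test compound (1 μM) was incubated with liver microsomes (1 mg/ml) and 1 mM NADPH in 100 mM potassium phosphate, pH 7.4. Aliquots were taken at 0, 5, 10, 20, 40 and 60 min and analysed by LC-MS/MS. Loss of parent was expressed as half-life.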

[6] = Plasma and tissue availability after a single intraperitoneal TNP injection; type: in vivo, mice
Summary of the method: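 Chow-fed mice received a single i.p. injection (20 mg/kg) in DMSO:Tween 80:water (1:1:8). Plasma levels were followed 1–6 h after dosing. Liver, skeletal muscle, white and brown adipose tissue and brain were collected 6 h after dosing to measure tissue concentrations.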

[7] = Plasma protein binding, equilibrium dialysis, human; type: in vitro ADME
Summary of the method: as §1

cortical neurons = settings: cited from earlier work
[8] = tested on: human promyelocytic leukemia (HL60) cells; settings: cited from earlier work
IP6Ks = settings: cited from earlier work
DIO mice [9] = test: Single dose of TNP in DIO mice; type: in vivo
Summary of the method: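 Chow-fed lean or DIO mice (n = 4/group) received one 20 mg/kg injection, were fasted 5 h, then given GTT (glucose 2 g/kg i.p., tail-vein glucometer from time 0). Mice were then sacrificed for tissues and cardiac-puncture serum. Insulin was measured by ultra-sensitive ELISA and TAG by a metabolic core. Akt S473 was immunoblotted (T308 also in IWAT), with densitometry n = 3.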

IP6K1-KO mice = test: Long-term TNP for reversal of DIO in IP6K1-KO mice; type: in vivo
Summary of the method: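 Inbred IP6K1-KO mice (seventh generation) and WT littermates, n = 4/group, received HFD for 8 weeks, then daily injections (10 mg/kg) with continued HFD for 10 weeks. GTT was done at week 5: 5 h fast, glucose 2 g/kg i.p., tail-vein glucometer readings including time 0. After 10 weeks, fat, lean and fluid masses were measured by LF-NMR, and mice were sacrificed after a 5 h fast.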

CYP3A4 = CYP3A4 (Homo sapiens, UniProt P08684); test: CYP450 inhibition in human hepatic microsomes, CYP3A4; type: in vitro ADME; settings: liver microsomes, probe midazolam (hydroxylation to 1′-hydroxymidazolam)
CYP2C9 = CYP2C9 (Homo sapiens, UniProt P11712); test: CYP450 inhibition in human hepatic microsomes, CYP2C9; type: in vitro ADME; settings: liver microsomes, probe tolbutamide (hydroxylation to hydroxytolbutamide)
CYP2C9, sequence (P11712 whole entry): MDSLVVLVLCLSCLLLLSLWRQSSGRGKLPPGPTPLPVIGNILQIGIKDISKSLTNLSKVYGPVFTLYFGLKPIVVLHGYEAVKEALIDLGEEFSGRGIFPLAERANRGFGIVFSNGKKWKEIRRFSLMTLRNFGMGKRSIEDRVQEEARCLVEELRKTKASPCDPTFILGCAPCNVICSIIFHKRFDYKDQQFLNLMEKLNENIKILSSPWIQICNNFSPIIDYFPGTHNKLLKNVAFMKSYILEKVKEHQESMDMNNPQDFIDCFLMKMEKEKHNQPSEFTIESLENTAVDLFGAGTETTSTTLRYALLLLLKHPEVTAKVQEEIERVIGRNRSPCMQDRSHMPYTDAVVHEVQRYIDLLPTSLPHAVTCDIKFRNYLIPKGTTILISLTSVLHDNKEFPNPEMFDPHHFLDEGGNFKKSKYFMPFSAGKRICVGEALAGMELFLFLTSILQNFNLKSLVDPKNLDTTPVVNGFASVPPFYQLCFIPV

T1 sequence (Q92551 whole entry): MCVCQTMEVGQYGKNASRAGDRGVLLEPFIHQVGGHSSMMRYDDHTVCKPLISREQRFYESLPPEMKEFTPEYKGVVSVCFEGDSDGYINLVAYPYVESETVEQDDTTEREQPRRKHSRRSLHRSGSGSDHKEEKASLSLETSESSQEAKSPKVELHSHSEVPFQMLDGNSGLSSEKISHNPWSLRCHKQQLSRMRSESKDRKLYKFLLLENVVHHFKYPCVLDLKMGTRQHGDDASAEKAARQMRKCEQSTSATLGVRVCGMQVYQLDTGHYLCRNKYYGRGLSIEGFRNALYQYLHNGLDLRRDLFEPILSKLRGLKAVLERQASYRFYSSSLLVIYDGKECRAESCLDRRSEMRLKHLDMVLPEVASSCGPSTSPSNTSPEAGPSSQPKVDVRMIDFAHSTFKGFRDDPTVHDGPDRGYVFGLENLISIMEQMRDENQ
CYP3A4, sequence (P08684 whole entry): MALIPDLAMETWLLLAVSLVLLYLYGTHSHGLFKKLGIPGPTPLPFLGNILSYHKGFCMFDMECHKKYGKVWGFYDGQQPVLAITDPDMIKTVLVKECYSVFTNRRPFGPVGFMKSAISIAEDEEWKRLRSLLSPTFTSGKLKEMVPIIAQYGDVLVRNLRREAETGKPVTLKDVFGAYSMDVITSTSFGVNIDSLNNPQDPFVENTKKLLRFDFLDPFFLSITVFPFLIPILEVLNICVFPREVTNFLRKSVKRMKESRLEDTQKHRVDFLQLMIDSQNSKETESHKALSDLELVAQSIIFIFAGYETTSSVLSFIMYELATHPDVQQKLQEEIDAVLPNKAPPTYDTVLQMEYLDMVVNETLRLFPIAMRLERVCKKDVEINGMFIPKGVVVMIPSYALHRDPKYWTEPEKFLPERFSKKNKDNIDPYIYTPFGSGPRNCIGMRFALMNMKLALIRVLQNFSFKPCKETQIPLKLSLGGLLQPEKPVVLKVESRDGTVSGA

IP6K1 activity (Recombinant human IP6K1 [1]): inhibits IP6K1 activity
inhibition at 10 μM (CYP1A2): 86%
IP6K1 catalytic activity (Recombinant human IP6K1 [3]): blocks the catalytic activity of IP6K1
fraction unbound at 6 h, 1 μM [4]: 0.07 to 0.1
half-life at 1 μM [5]: 0.533 h
Crossing of the BBB ([6]; mice): does not efficiently cross the BBB
half-life ([6]; mouse, plasma, ip, 20 mg/kg): ~6 h
TNP concentration in plasma ([6]; single dose 20 mg/kg i.p., chow fed mice, 1–6 h post-treatment): 5 to 10 µM
fraction unbound at 6 h, 1 μM [7]: 0.083
inhibition at 10 μM (CYP3A4): 98%
inhibition at 10 μM (CYP2C9): 92%
SMILES: O=[N+]([O-])c1ccc(CNc2nc(NCc3cccc(C(F)(F)F)c3)nc3[nH]cnc23)cc1 [TNP, N6-(4-nitrobenzyl)-N2-(3-(trifluoromethyl)benzyl)-9H-purine-2,6-diamine]
Insulin secretion (MIN6 cells): reduces insulin secretion
Effect on 71 unrelated kinases (71 unrelated kinases): does not influence
Glucose disposal following glucose injection (GTT) (DIO mice [2]; 12th day): efficient glucose disposal
Glucose disposal following insulin injection (ITT) (DIO mice [2]; 17th day): disposes glucose more efficiently
Fatty liver (histology) (DIO mice [2]; 18 days): ameliorates fatty liver
Serum glycerol levels (DIO mice [2]; 18 days): does not alter
Serum insulin level (DIO mice [2]; 18 days): not significantly altered
Serum levels of cholesterol or triglycerides (DIO mice [2]; 18 days): not altered
Reduction of fat mass by treatment (DIO mice [2]; 18 days, DIO mice, QNMR): ~3 g
Akt S473 phosphorylation in the IWAT depot, enhancement vs vehicle (DIO mice [2]; 18 days, densitometry): 4 fold
Serum levels of AST and ALT (DIO mice [2]; 18 days, vs vehicle): less
UCP1 mRNA expression in the IWAT (DIO mice [2]; 18 days, vs vehicle): higher
Weight of the EWAT depot (DIO mice [2]; 18 days, vs vehicle): significantly less
Daily energy intake (DIO mice [2]; after 7 days): does not influence daily energy intake
Effect on the 1-IP7 generating enzyme PP-IP5K (PP-IP5K): does not influence
Cytosolic Zn2+ levels (cortical neurons): slightly elevates
Ca2+ levels [8]: slightly elevates
Potency on IP6Ks over IP3-3K (IP6Ks): 70 fold
Blood glucose level (DIO mice [9]; single dose 20 mg/kg BW): significantly reduces
Glucose tolerance (GTT) (DIO mice [9]; single dose 20 mg/kg BW): significantly improves
HFD induced increase in serum insulin (DIO mice [9]; single dose 20 mg/kg BW): slightly reduces
Serum TAG level (DIO mice [9]; single dose 20 mg/kg BW): does not influence
Serum cholesterol, HDL, and LDL levels (DIO mice [9]; single dose 20 mg/kg BW): slightly reduces
Increase in Akt S473 phosphorylation in IWAT, soleus muscle and liver (DIO mice [9]; single injection 20 mg/kg BW, phospho S473/total Akt, ImageJ): 2–3 fold
TNP mediated weight loss (IP6K1-KO mice; 10 mg/kg BW daily, 10 weeks): resistant to Rev-TNP mediated weight loss
Total fat, lean, and fluid masses (IP6K1-KO mice; 10 mg/kg BW daily, 10 weeks): unaltered
Body weight (IP6K1-KO mice; 10 mg/kg BW daily, after 10-week of treatment): ~33 g
Glucose disposal (GTT) (IP6K1-KO mice; after 5 weeks of TNP treatment): not altered
